The target in assay [1] is T1, Holo-[acyl-carrier-protein] synthase (Bacillus subtilis (strain 168), UniProt P96618).
T1 sequence (P96618 whole entry): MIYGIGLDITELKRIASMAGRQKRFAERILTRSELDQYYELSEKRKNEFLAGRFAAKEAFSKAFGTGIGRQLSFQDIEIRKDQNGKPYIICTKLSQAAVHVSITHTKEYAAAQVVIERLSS
The experiment in a line: In vitro inhibitory activity against Holo-[acyl-carrier-protein] synthase was determined using Bacillus subtilis GST-Acp-HTRFassay. In short, it runs like this: (§1)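 B. subtilis AcpS at 15 ng/mL was incubated with biotin-CoA and GST-ACP as acceptor. Buffer was 50 mM Tris·HCl pH 8.0 with 7.5 mM MgCl2, 3.75 mM DTT, 0.0375% Tween-20 and BSA. The reaction ran 3 h at room temperature. It was stopped with EDTA/KF containing europium cryptate anti-GST antibody plus streptavidin–allophycocyanin, and read by HTRF. Standard error per run is 10%.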

The test system of a further assay is Streptococcus pneumoniae. As to the kind of experiment: Minimum inhibitory concentration required against Streptococcus pneumoniae. Format: functional. In short, it runs like this: (§2)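 MICs against aerobic bacteria were determined by broth microdilution as recommended by NCCLS. Each compound was tested once against each strain. Standard error per run is 1 dilution.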

The test system of a further assay is Enterococcus faecalis. As to the kind of experiment: Minimum inhibitory concentration required against Enterococcus faecalis VRE strain was determined. Format: functional. In short, it runs like this: as §2
Another assay deals with Bacillus subtilis. As to the kind of experiment: Minimum inhibitory concentration required against Bacillus subtilis was determined. Format: functional. Summed up: as §2
A short description of assay [2]: Minimum inhibitory concentration required against […] faecalis ATCC strain was determined. Type of assay: functional. Conditions: Enterococcus faecalis. Summed up:
as §2

The target in assay [3] is T1, Holo-[acyl-carrier-protein] synthase. The experiment in a line: In vitro inhibitory activity against acyl carrier protein synthase (AcpS) in Bacillus subtilis GST-Acp-HTRFassay. In short, it runs like this: as §1

In brackets after ≈: the same amount, converted by molar mass.

In assay [1], `O=C(O)c1cc(Br)ccc1/N=C/c1nc(-c2ccc(C(F)(F)F)c(F)c2)oc1O` displayed an IC50 of 1.5 µM. The MIC amounted to 12.5 µM (≈ 5.91 µg/mL) in the assay on Streptococcus pneumoniae, 25 µM (≈ 11.8 µg/mL) in the assay on Enterococcus faecalis, 50 µM (≈ 23.7 µg/mL) with Bacillus subtilis and 25 µM (≈ 11.8 µg/mL) in assay [2].

For the molecule `O=C(O)c1cc(Cl)ccc1/N=C/c1nc(-c2ccc(C(F)(F)F)c(F)c2)oc1O`, in assay [1], the IC50 stood at 1.1 µM. The MIC stood at 12.5 µM (≈ 5.36 µg/mL) in the assay on Streptococcus pneumoniae, 50 µM (≈ 21.4 µg/mL) with Enterococcus faecalis, 50 µM (≈ 21.4 µg/mL) against Bacillus subtilis and 50 µM (≈ 21.4 µg/mL) in assay [2].

Take `O=C(O)c1cc(F)ccc1/N=C/c1nc(-c2ccc(C(F)(F)F)cc2)oc1O`: in assay [1], 1.9 µM corresponded to half-maximal inhibition (IC50). For the same molecule, the MIC with Streptococcus pneumoniae is 100 µM (≈ 39.4 µg/mL); against Enterococcus faecalis it was 200 µM (≈ 78.9 µg/mL); in the assay on Bacillus subtilis, 200 µM (≈ 78.9 µg/mL); in assay [2] it was 100 µM (≈ 39.4 µg/mL).

As to `CC(=O)Nc1ccc(/N=C/c2nc(-c3ccc(C(F)(F)F)c(F)c3)oc2O)c(C(=O)O)c1`, in assay [1], the IC50 was 0.13 µM. The MIC in the assay on Streptococcus pneumoniae is 200 µM (≈ 90.3 µg/mL); in the assay on Enterococcus faecalis, > 200 µM; against Bacillus subtilis, > 200 µM; in assay [2] it was > 200 µM.

Take `Cc1ccc(/N=C/c2nc(-c3ccc(C(F)(F)F)cc3)oc2O)c(C(=O)O)c1`: inhibition in assay [1] was half-maximal at 0.83 µM (IC50). Moreover, the minimum inhibitory concentration (MIC) was 100 µM (≈ 39 µg/mL) in the assay on Streptococcus pneumoniae, 100 µM (≈ 39 µg/mL) against Enterococcus faecalis, 100 µM (≈ 39 µg/mL) with Bacillus subtilis and > 200 µM in assay [2].

`O=C(O)c1cc(I)ccc1/N=C/c1nc(-c2ccc(Cl)cc2)oc1O`: the IC50 in assay [1] amounted to 1.3 µM. Moreover, the minimal inhibitory concentration (MIC) amounted to 12.5 µM (≈ 5.86 µg/mL) in the assay with Streptococcus pneumoniae, 50 µM (≈ 23.4 µg/mL) against Enterococcus faecalis, 200 µM (≈ 93.7 µg/mL) against Bacillus subtilis and 25 µM (≈ 11.7 µg/mL) in assay [2].

On to `O=C(O)c1cc(Br)c(Cl)cc1/N=C/c1nc(-c2ccc(Cl)cc2)oc1O`, for which, in assay [1], the half-inhibitory concentration (IC50) is > 20 µM. The MIC (with Bacillus subtilis; in assay [2]) was > 200 µM each time.

As to `Cc1ccc(/N=C/c2nc(-c3cccc(OC(F)(F)F)c3)oc2O)c(C(=O)O)c1`, the MIC with Streptococcus pneumoniae was found to be 25 µM (≈ 10.2 µg/mL); in the assay on Enterococcus faecalis, 100 µM (≈ 40.6 µg/mL); in the assay with Bacillus subtilis it was 25 µM (≈ 10.2 µg/mL); in assay [2], 200 µM (≈ 81.3 µg/mL). The molecule further registered an IC50 in assay [3] of 4.4 µM.

In turn, `O=C(O)c1ccccc1/N=C/c1nc(-c2ccc(Cl)cc2)oc1O` gave a half-inhibitory concentration (IC50) in assay [1] of 15 µM. Further, the minimal inhibitory concentration (MIC) (against Streptococcus pneumoniae; against Enterococcus faecalis; in the assay with Bacillus subtilis; in assay [2]) was > 200 µM in each case.

In assay [1], `O=C(O)c1cc(Br)ccc1/N=C/c1nc(-c2cccc(OC(F)(F)F)c2)oc1O` had an IC50 of 15 µM. Also, the MIC with Streptococcus pneumoniae turned out to be 12.5 µM (≈ 5.89 µg/mL); against Enterococcus faecalis, 25 µM (≈ 11.8 µg/mL); in the assay on Bacillus subtilis, 25 µM (≈ 11.8 µg/mL); in assay [2] it was 50 µM (≈ 23.6 µg/mL).

On to `COc1ccc(-c2nc(/C=N/c3ccc(F)cc3C(=O)O)c(O)o2)cc1`, for which the IC50 in assay [1] was > 20 µM. For the same molecule, the MIC (in the assay on Bacillus subtilis; in assay [2]) was > 200 µM throughout.

The molecule `O=C(O)c1cc(Cl)ccc1/N=C/c1nc(-c2cccc(OC(F)(F)F)c2)oc1O` came in with an IC50 in assay [1] of 20 µM. Further, the MIC in the assay on Streptococcus pneumoniae was 25 µM (≈ 10.7 µg/mL); against Enterococcus faecalis, 50 µM (≈ 21.3 µg/mL); against Bacillus subtilis, 50 µM (≈ 21.3 µg/mL); in assay [2], 100 µM (≈ 42.7 µg/mL).

Regarding `O=C(O)c1ccccc1/N=C/c1nc(-c2ccccc2)oc1O`, in assay [1], the IC50 is > 20 µM.

Regarding `Cc1ccc(/N=C/c2nc(-c3ccc(C(F)(F)F)c(F)c3)oc2O)c(C(=O)O)c1`, the midpoint of inhibition in assay [1], the IC50, lay at 0.27 µM. Besides, the minimal inhibitory concentration (MIC) with Streptococcus pneumoniae is 25 µM (≈ 10.2 µg/mL); in the assay on Enterococcus faecalis it was 100 µM (≈ 40.8 µg/mL); with Bacillus subtilis it was 25 µM (≈ 10.2 µg/mL); in assay [2] it was 100 µM (≈ 40.8 µg/mL).

In assay [1], `O=C(O)c1cc(F)ccc1/N=C/c1nc(-c2ccc(Cl)cc2)oc1O` yielded an IC50 of 2.1 µM. The MIC against Streptococcus pneumoniae is 200 µM (≈ 72.1 µg/mL); with Enterococcus faecalis, 100 µM (≈ 36.1 µg/mL); against Bacillus subtilis it was > 200 µM; in assay [2] it was 100 µM (≈ 36.1 µg/mL).

In turn, `O=C(O)c1cc(Br)ccc1/N=C/c1nc(-c2ccc(Cl)cc2)oc1O` showed an IC50 in assay [1] of 3.4 µM. The MIC against Streptococcus pneumoniae is 100 µM (≈ 42.2 µg/mL); in the assay on Enterococcus faecalis it was 200 µM (≈ 84.3 µg/mL); in the assay with Bacillus subtilis, > 200 µM; in assay [2], 100 µM (≈ 42.2 µg/mL).

As for `O=C(O)c1cc(Br)c(Cl)cc1/N=C/c1nc(-c2ccc(C(F)(F)F)cc2)oc1O`, in assay [1], the IC50 is 2 µM. The MIC against Streptococcus pneumoniae was 100 µM (≈ 49 µg/mL); in the assay with Enterococcus faecalis, 50 µM (≈ 24.5 µg/mL); in the assay with Bacillus subtilis, > 200 µM; in assay [2], 100 µM (≈ 49 µg/mL).

These data come from ChEMBL document CHEMBL1137973, “Anthranilate 4H-oxazol-5-ones: novel small molecule antibacterial acyl carrier protein synthase (AcpS) inhibitors” (Bioorg Med Chem Lett, 2004).
